Source: PubChem BioAssay
The entries come from a sample that favours hits as a whole.
A1 apoptosis 2: compounds inhibiting A1, read as caspase activation; caspase activation, % (test concentration not listed); MEF A1-2A-BIM cells, caspase-Glo luminescence, 3 h; percent of clofoctol response, DMSO zero; 24,000 tested, under 10 active; AID 2465; in the data active means caspase activation above about 5.9%
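system = A1-2A-BIM-expressing MEF cells | quantity = 2500 MEF cells/well | dosing = 50 nL compound per well, pinned | schedule = overnight cell settling, then 3 h compound exposure, 37 °C | signal = luminescence from DEVD-luciferin Caspase-Glo reagent, 1:1 in 50 mM HEPES, 1 h RT | read-out = Caspase-3/7 activation, seen as rise in luminescence signal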
INS-1E ATP HTS: INS-1E beta cell protection from cytokine death; INS-1E cytokine-induced death, ATP luminescence, 48 h; normalised: neutral wells 0, positive control 100; protection from cytokine-induced ATP loss, % at 10 µM; 20,000 compounds, 0.1% hits;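 active means mean replicate protection from cytokine-induced ATP loss at least 50% and at least 75% of replicates each reaching 50%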
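Assay system – rat INS-1E insulinoma cell line · Quantity – 8000 cells per well · Buffer or medium – RPMI without phenol red, 5% FBS · Schedule – 48 h co-treatment, 10 min post-lysis read · Technique – luminescent ATP assay (CellTiter-Glo)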
T cruzi HTS: intracellular Trypanosoma cruzi inhibition | intracellular Trypanosoma cruzi in host cells, plate reader | 22,000 compounds, 4.9% hits | AID 651903 | activity score (inhibition), % at 5.01 µM; in the data active means activity score above about 55%;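 further: parasites and compound incubated about four days before reading; 0% = median of neutral control wells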
An asterisk follows results filed as active; nt = no result shown.

SMILES	A1 apoptosis 2	INS-1E ATP HTS	T cruzi HTS
COC(=O)CCCCCCC(=O)N/N=C/c1cc2c(cc1Br)OCO2	-1	22	1
C[C@@H]1CCCCO[C@@H](CN(C)S(=O)(=O)c2cccs2)[C@@H](C)CN([C@H](C)CO)C(=O)c2cc(NC(=O)Nc3ccc(C(F)(F)F)cc3)ccc2O1	0	-12	67*
C[C@H](CO)N1C[C@H](C)[C@@H](CN(C)Cc2ccc3c(c2)OCO3)Oc2ccc(NC(=O)CCCCCC(=O)Nc3ccccc3N)cc2C1=O	1	8	-16
O=C(O)CCCCCC(=O)N/N=C/c1cn(S(=O)(=O)c2ccccc2)c2ccccc12	0	8	9
O=C(CCCCCC(=O)Nc1ccccc1O)N/N=C/c1ccc(N2CCCC2)cc1	0	nt	nt
C[C@H]1CN([C@@H](C)CO)C(=O)c2cccc(NC(=O)Nc3cccc4ccccc34)c2O[C@H]1CN(C)C(=O)Nc1ccc(C(F)(F)F)cc1	1	-29	63*
C[C@@H]1CN([C@@H](C)CO)C(=O)c2cccc(NC(=O)c3ccncc3)c2O[C@@H]1CN(C)Cc1ccncc1	nt	9	-7
C[C@@H]1CN([C@H](C)CO)C(=O)Cc2cc(NS(=O)(=O)c3ccc(F)cc3)ccc2O[C@@H]1CN(C)Cc1ccc(Cl)c(Cl)c1	nt	-34	63*
C[C@@H]1CN([C@H](C)CO)C(=O)c2cc(NC(=O)Nc3cccc4ccccc34)ccc2O[C@H]1CN(C)Cc1ccc(Cl)c(Cl)c1	-1	-34	58*
COC(=O)CCCCCCC(=O)N/N=C/c1cc(O)ccc1O	-1	31	-16
C[C@@H]1CN([C@H](C)CO)C(=O)Cc2cc(NC(=O)Nc3ccc(C(F)(F)F)cc3)ccc2O[C@@H]1CN(C)S(=O)(=O)c1ccc(Cl)cc1	0	6	58*
C[C@H]1CN([C@@H](C)CO)C(=O)Cc2cc(NC(=O)Nc3ccc(C(F)(F)F)cc3)ccc2O[C@H]1CN(C)Cc1ccncc1	2	-1	68*
C[C@@H]1CN([C@H](C)CO)C(=O)Cc2cc(NC(=O)Nc3cccc4ccccc34)ccc2O[C@H]1CN(C)Cc1ccc(Cl)c(Cl)c1	nt	0	47
CC(C)NC(=O)Nc1cccc2c1O[C@@H](CN(C)Cc1ccc(Oc3ccccc3)cc1)[C@H](C)CN([C@H](C)CO)C2=O	0	-7	57*
O=C(NO)c1ccc(C(=O)N/N=C/c2cc(Cl)cc(Cl)c2O)cc1	-1	24	-8
Cc1noc(C)c1S(=O)(=O)Nc1ccc2c(c1)C(=O)N([C@H](C)CO)C[C@@H](C)[C@H](CN(C)Cc1ccc(C(=O)Nc3ccccc3N)cc1)O2	1	-7	52
COc1ccc(CN(C)C[C@@H]2Oc3ccc(NS(=O)(=O)c4ccc(OC)cc4)cc3CC(=O)N([C@@H](C)CO)C[C@H]2C)cc1	-1	nt	nt
C[C@@H]1CN([C@@H](C)CO)C(=O)c2cccc(NC(=O)c3ccc(-c4nccs4)cc3)c2O[C@H]1CN(C)Cc1ccc(Oc2ccccc2)cc1	nt	-29	62*
O=C(N/N=C/c1ccccc1C(=O)O)c1ccccn1	-13	-13	1
C[C@H](CO)N1C[C@H](C)[C@@H](CN(C)Cc2ccc3c(c2)OCO3)Oc2ccc(NC(=O)Nc3ccc4c(c3)OCO4)cc2CC1=O	-1	nt	nt
[N-]=[N+]=NCc1ccccc1C[C@@]1(C(=O)NCC(O)CO)N=C(c2ccc(OCCCO)cc2)O[C@@H]1c1ccccc1 (stereo not given in full)	5.9*	nt	nt
C[C@H](CO)N1C[C@H](C)[C@H](CN(C)Cc2cccc(C(F)(F)F)c2)Oc2ncc(Br)cc2C1=O	0	nt	24
COc1ccc(CN(C)C[C@@H]2Oc3c(NC(=O)c4ccncc4)cccc3C(=O)N([C@@H](C)CO)C[C@H]2C)cc1	-1	2	79*
Cc1ccccc1/C=N/NC(=O)c1ccccn1	-11	5	-20
O=C(N/N=C/c1cccnc1Cl)c1ccccc1O	nt	-31	0
C[C@H](CO)N1C[C@H](C)[C@@H](CN(C)Cc2ccc(C(F)(F)F)cc2)Oc2c(NS(=O)(=O)c3ccccc3)cccc2C1=O	nt	2	66*
Cc1ccc(S(=O)(=O)N(C)C[C@@H]2Oc3ccc(NC(=O)Nc4ccc(C(F)(F)F)cc4)cc3C(=O)N([C@H](C)CO)C[C@@H]2C)cc1	-1	-58	26
